Source: PubChem BioAssay
KDM4C inh – inhibitors of GASC-1 (KDM4C) histone demethylase, primary screen, biochemical, single concentration HTS | inhibition, % at 12.5 µM | GST-KDM4C 2-372, H3K9me3 peptide, LANCE TR-FRET | AID 720574, 2013 | 0.15% of 96,000 active | Lysine-specific demethylase 4C (Homo sapiens), Q9H3R0;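 active = mean replicate inhibition above about 25%, with at least 55% of replicates also reaching it, limit read from the data, passing the limit was not always enough; inconclusive = only one of those two conditions met; inactive = neither condition met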
Target sequence (Q9H3R0 2-372 limits assumed): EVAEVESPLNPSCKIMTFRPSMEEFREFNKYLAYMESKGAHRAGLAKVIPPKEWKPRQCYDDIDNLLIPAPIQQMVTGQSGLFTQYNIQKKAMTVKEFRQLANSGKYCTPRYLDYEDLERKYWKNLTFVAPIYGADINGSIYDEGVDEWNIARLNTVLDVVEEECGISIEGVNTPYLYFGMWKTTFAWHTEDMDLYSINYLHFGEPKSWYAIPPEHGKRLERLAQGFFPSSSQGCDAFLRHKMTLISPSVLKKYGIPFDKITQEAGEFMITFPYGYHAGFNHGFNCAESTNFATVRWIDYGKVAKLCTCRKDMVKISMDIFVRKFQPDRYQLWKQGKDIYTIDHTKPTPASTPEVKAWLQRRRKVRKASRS
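material = GST-tagged GASC-1 (JMJD2C) catalytic fragment, aa 2-372 | amount = enzyme final amount 10 nM | medium = HEPES buffer, pH 7.5, plus ascorbate | also added = H3K9me3 peptide substrate, Fe(II), 2-oxoglutarate | dosing = single dose | times = 30 min demethylation and 1 h detection at room temperature | detection = LANCE TR-FRET | read-out basis = Fall in 671/618 emission ratio as inhibition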
T cruzi growth-1 – T. cruzi intracellular proliferation inhibitors, primary screen, cell-based, beta-gal Tulahuen parasites, NIH3T3 host, luminescence; 5.9% of 77,000 active; inhibition, % at 8.34 µM; T. cruzi beta-gal in NIH3T3, GalScreen luminescence, 90 h;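 active = mean inhibition above about 93%, with at least 55% of replicates each passing it, limit read from the data, passing the limit was not always enough; inconclusive = only one of those two conditions holds; inactive = neither condition holds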
IDH1 mut inh – inhibitors of IDH1 R132H reductase, primary screen, biochemical, plate reader, single point; inhibition, % at 10 µM; AID 624101, 2012; Isocitrate dehydrogenase [NADP] cytoplasmic (Homo sapiens), O75874; diaphorase/resazurin fluorescence, 60 min; 0.18% of 70,000 active; in the data active = inhibition above about 34%; inconclusive = no clear call, values can overlap the other calls; inactive = below about 11%;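 also: 0% = DMSO and 100% = no enzyme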
T cruzi growth-2 – T. cruzi intracellular proliferation inhibitors, confirmation, cell-based, NIH3T3 host, beta-gal parasite, luminescence, cherry-pick; T. cruzi beta-gal in NIH3T3, GalScreen luminescence, 90 h; 72% of 5,600 active; shares compounds with T cruzi growth-1; inhibition, % at 8.35 µM; AID 651739, 2012;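 active = mean replicate inhibition above about 95% and at least 55% of replicates individually reaching it, limit read from the data; inconclusive = only one of the two criteria is met; inactive = neither criterion is met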
T cruzi growth-3 – inhibitors of intracellular T. cruzi replication, confirmation, NIH3T3 host cells, beta-gal parasites, cherry-pick, set 2; AID 651740, 2012; 21% of 5,600 active; T. cruzi beta-gal in NIH3T3, GalScreen luminescence, 90 h; inhibition, % at 2.09 µM; shares compounds with T cruzi growth-1;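 active = mean inhibition above about 95%, with at least 55% of replicates also reaching it, limit read from the data; inconclusive = meets just one of the two conditions; inactive = meets neither condition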;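 also: plate controls were neutral control median for no effect and positive control median for full effect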
3T3 cytotox – cytotoxicity in mouse NIH/3T3 fibroblasts, confirmation, cytotoxicity control for T. cruzi proliferation inhibitor project, cell-based, cherry-pick, single point. shares compounds with T cruzi growth-1. NIH/3T3 viability, CellTiter-Glo ATP luminescence, 90 h. cytotoxicity (signal decrease), % at 8.35 µM. 14% of 5,600 active. AID 651742, 2012;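 active = mean signal decrease across replicates above about 35% based on untreated-well scatter, with enough replicates individually passing, limit read from the data; inconclusive = no rule stated though some were filed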;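 also: 0% = median of neutral control wells and 100% = median of positive control wells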
NIH3T3 tox 2 – NIH/3T3 fibroblast cytotoxicity, confirmation, cytotoxicity control, cell-based, cherry-pick, single point, set 2; inhibition, % at 24.9 µM; NIH/3T3 viability, CellTiter-Glo ATP luminescence, 90 h; shares compounds with T cruzi growth-1; 56% of 5,600 active;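 active = mean loss of cell viability signal at or above a set limit, and enough replicates individually reaching it; inconclusive = meets only the mean limit or only the replicate share; inactive = meets neither condition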;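 also: 0% = median of neutral control wells and 100% = median of positive control wells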
Numbers without * were called inactive; u = inconclusive; x = no result given. Shown is part of a subset that was picked to be rich in hits.

SMILES	KDM4C inh	T cruzi growth-1	IDH1 mut inh	T cruzi growth-2	T cruzi growth-3	3T3 cytotox	NIH3T3 tox 2
C[C@@H]1CCCCO[C@H](CN(C)S(=O)(=O)c2ccccc2)[C@H](C)CN([C@@H](C)CO)C(=O)c2cc(NS(=O)(=O)c3ccc(F)cc3)ccc2O1	11	20	0	x	x	x	x
Cc1cccc(NC(=O)c2ccc(OC(C)C(=O)Nc3ccccc3C(F)(F)F)cc2)c1C (stereo unspecified)	x	x	0	x	x	x	x
Cc1ccc(-c2csc3ncn(CC(=O)Nc4cc(Cl)ccc4Cl)c(=O)c23)cc1	x	x	0	x	x	x	x
O=S(=O)(c1ccc(F)cc1)N1CCCCN2[C@H](CO)[C@@H](c3ccc(C#CC4CC4)cc3)[C@@H]2C1	-1	44	x	x	x	x	x
S=C1NC2=C(C(c3ccccc3)N1)N1CCC2CC1 (stereo unspecified)	x	x	-3	x	x	x	x
C[C@@H]1CCCCO[C@H](CN(C)C(=O)Nc2ccc(C(F)(F)F)cc2)[C@@H](C)CN([C@H](C)CO)C(=O)c2cc(N(C)C)ccc2O1	-1	89	1	x	x	x	x
C[C@@H]1CCCCO[C@H](CN(C)C(=O)Nc2ccc(C(F)(F)F)cc2)[C@H](C)CN([C@H](C)CO)C(=O)c2cc(NC(=O)Cc3ccccc3)ccc2O1	0	u	x	109*	107*	14	56*
C/C=C/c1ccc2c(c1)O[C@H](CN(C)C(=O)Nc1ccc(C(F)(F)F)cc1)[C@@H](C)CN([C@H](C)CO)S2(=O)=O	-2	u	0	102*	101*	36*	68*
O=C(C[C@H]1C[C@@H]2c3cc(NC(=O)Nc4ccccc4F)ccc3O[C@@H]2[C@H](CO)O1)NCc1ccccn1	0	109*	0	18	2	7	10
CN(C)CC#Cc1ccc([C@@H]2[C@H](CO)N3CCCCN(S(=O)(=O)c4ccccc4)C[C@@H]23)cc1	5	35	x	x	x	x	x
C=CCn1c(Sc2ncnc3c2cnn3-c2ccccc2)nnc1-c1ccncc1	x	x	1	x	x	x	x
Oc1ccc(CCCCC(O)CCc2ccc(O)cc2)cc1 (stereo unspecified)	x	x	0	x	x	x	x
COC(=O)c1c(NC(=O)CC2Sc3ccccc3NC2=O)sc2c1CCC(C)C2 (stereo unspecified)	x	x	0	x	x	x	x
Cc1ccc(-c2ccc3c(c2)O[C@H](CN(C)C(=O)Nc2ccc(F)cc2)[C@H](C)CN([C@H](C)CO)S3(=O)=O)cc1	-1	122*	x	110*	80	5	66*
Cc1nc(SC(C(=O)O)c2ccccc2)cc(-c2ccccc2)n1 (stereo unspecified)	x	x	1	x	x	x	x
CN1CCc2nc(SCC(=O)Nc3ccc(C(C)(C)C)cc3)c(C#N)cc2C1	x	x	1	x	x	x	x
C[C@H]1CN([C@@H](C)CO)C(=O)c2c(c3ccccc3n2C)-c2ccccc2CO[C@H]1CN(C)S(=O)(=O)c1ccccc1C#N	0	107*	0	91	76	u	85*
COc1cc(-c2nnc(SCC(N)=O)n2C)cc(OC)c1OC	x	x	0	x	x	x	x
Cc1nc(SCC(=O)N2CCc3ccccc32)c2c3c(sc2n1)CCCC3	x	x	0	x	x	x	x
O=C(C[C@@H]1C[C@H]2c3cc(NC(=O)NC4CCCC4)ccc3O[C@H]2[C@@H](CO)O1)NCc1ccc(Cl)cc1	-3	36	0	x	x	x	x
Cc1c(NC(=O)CNS(=O)(=O)c2ccc(Br)cc2)c(=O)n(-c2ccccc2)n1C	x	x	0	x	x	x	x
COc1ccc(C(=O)NC(c2c(C)[nH]n(-c3ccccc3)c2=O)(C(F)(F)F)C(F)(F)F)cc1	x	x	0	x	x	x	x
C[C@@H]1CCCCO[C@@H](CN(C)C(=O)Nc2ccccc2)[C@H](C)CN([C@@H](C)CO)C(=O)c2cc(NS(=O)(=O)c3ccc(Cl)cc3)ccc2O1	-1	u	x	108*	67	3	4
COc1ccc(C)cc1S(=O)(=O)N1CCCC(C(=O)Nc2ccccc2F)C1 (stereo unspecified)	x	x	0	x	x	x	x
Cc1ccc(NC(=O)CSc2nc(-c3cccs3)cc(C(F)(F)F)n2)c([N+](=O)[O-])c1	x	x	-1	x	x	x	x
SMILES	KDM4C inh	T cruzi growth-1	IDH1 mut inh	T cruzi growth-2	T cruzi growth-3	3T3 cytotox	NIH3T3 tox 2
CCC(=O)N1CC[C@@H]2[C@H](CO)Nc3ccc(C#Cc4ccc(F)cc4)cc3[C@@H]21	-2	106*	x	105*	74	18	50*
COc1ccc(N(C(C)C(=O)Nc2ccc(C(F)(F)F)cc2)S(C)(=O)=O)cc1 (stereo unspecified)	x	x	0	x	x	x	x
COc1ccccc1C#Cc1ccc([C@H]2[C@@H](CO)N3CCCCN(C(=O)C4CCCC4)C[C@H]23)cc1	x	92	x	x	x	x	x
C[C@H]1CN([C@@H](C)CO)C(=O)Cc2cc(NC(=O)Cc3cn(C)c4ccccc34)ccc2O[C@H]1CN(C)Cc1ccc(C(F)(F)F)cc1	-9	90	-7	x	x	x	x
CCOc1ccc(C(C)=O)cc1CSc1nc(C)cc(=O)[nH]1	x	x	0	x	x	x	x
C[C@H]1CN([C@@H](C)CO)S(=O)(=O)c2ccc(-c3ccncc3)cc2O[C@H]1CN(C)Cc1cncnc1	-1	104*	0	100*	77	u	34*
C[C@H](CO)N1C[C@H](C)[C@H](CN(C)S(=O)(=O)c2cccc(F)c2)Oc2cc(Br)ccc2S1(=O)=O	0	117*	x	106*	66	4	49*
C[C@@H]1CN([C@H](C)CO)C(=O)c2cc(C#CCc3ccccc3)cnc2O[C@H]1CN(C)CC1CCCC1	x	92	0	x	x	x	x
Cc1cccc(-c2ccc([C@@H]3[C@@H](CO)N4CCCCN(S(=O)(=O)c5ccccc5C)C[C@H]34)cc2)c1	-2	81	x	x	x	x	x
